# This is a sample that favours compounds with a hit; in the whole collection about 4.7% have one here.
# MC4R ag barr: activates human MC4R beta-arrestin recruitment. activation, % at 8.9 µM. 360,000 tested, 0.98% active. AID 540308. U2OS MC4R beta-arrestin complementation, luminescence; percent of melanotan II response, DMSO zero;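 active = activation above a per-plate cutoff, the mean activation of sample wells on that plate plus 3 SD, cut at about 8% in these data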
# HTR2A ag: agonists of mouse serotonin 5-HT2A receptor (HTR2A) | CHO-K1 mHTR2A beta-arrestin complementation, luminescence; percent of 30 µM serotonin response | 360,000 tested, 0.66% active | AID 624169 | P35363 | activation, % at 7.6 µM;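 active = activation above a run cutoff, the mean activation of all tested compounds plus 3 SD, cut at about 14% in these data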;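 note: 0% = plate median of compound wells and 100% = 30 µM serotonin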
# GAA850 FXN act: activators of GAA850 frataxin (FXN) promoter; HEK293 lucGAA850 FXN promoter luciferase reporter, 24 h; percent of 10 µM SAHA response; activation, % at 6 µM; 360,000 tested, 0.56% active; AID 540364;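 active = activation above the average of all compounds screened plus 3 SD, cutoff fixed separately per campaign, cut at about 7.5% in these data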;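 note: 0% = DMSO wells and 100% = 10 µM SAHA wells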
# MC4R antagonist: antagonists of human melanocortin 4 receptor (MC4R); P32245; MC4R-expressing cells, MTII-stimulated cAMP, LANCE TR-FRET; inhibition, % at 6.5 µM; 360,000 tested, 0.48% active; AID 540295;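 active = inhibition above its plate's cutoff, the mean of tested wells on that plate plus 3 SD, cut at about 29% in these data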;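 note: 0% = Melanotan II alone and 100% = Melanotan II plus saturating MCL0020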
#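 System: U2OS cells stably expressing human melanocortin 4 receptor (MC4R). Reagent: Melanotan II challenge after compound preincubation. Doses: 6.5 µM. Times: 30-min compound, 1-h challenge, 1-h detection, room temperature. Measured by: TR-FRET with Eu-cAMP and labeled anti-cAMP, 671 nm. Replicates: singlicate.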
# AHR activator: activates the human aryl hydrocarbon receptor | 320,000 tested, 2.5% active | AHR-responsive luciferase reporter cells, luminescence | AID 2796 | activation, % at 5 µM | P35869; in the data active = activation above about 47%;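 note: 0% = vehicle wells and 100% = reference agonist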
# Target sequence (P35869 whole entry, looked up): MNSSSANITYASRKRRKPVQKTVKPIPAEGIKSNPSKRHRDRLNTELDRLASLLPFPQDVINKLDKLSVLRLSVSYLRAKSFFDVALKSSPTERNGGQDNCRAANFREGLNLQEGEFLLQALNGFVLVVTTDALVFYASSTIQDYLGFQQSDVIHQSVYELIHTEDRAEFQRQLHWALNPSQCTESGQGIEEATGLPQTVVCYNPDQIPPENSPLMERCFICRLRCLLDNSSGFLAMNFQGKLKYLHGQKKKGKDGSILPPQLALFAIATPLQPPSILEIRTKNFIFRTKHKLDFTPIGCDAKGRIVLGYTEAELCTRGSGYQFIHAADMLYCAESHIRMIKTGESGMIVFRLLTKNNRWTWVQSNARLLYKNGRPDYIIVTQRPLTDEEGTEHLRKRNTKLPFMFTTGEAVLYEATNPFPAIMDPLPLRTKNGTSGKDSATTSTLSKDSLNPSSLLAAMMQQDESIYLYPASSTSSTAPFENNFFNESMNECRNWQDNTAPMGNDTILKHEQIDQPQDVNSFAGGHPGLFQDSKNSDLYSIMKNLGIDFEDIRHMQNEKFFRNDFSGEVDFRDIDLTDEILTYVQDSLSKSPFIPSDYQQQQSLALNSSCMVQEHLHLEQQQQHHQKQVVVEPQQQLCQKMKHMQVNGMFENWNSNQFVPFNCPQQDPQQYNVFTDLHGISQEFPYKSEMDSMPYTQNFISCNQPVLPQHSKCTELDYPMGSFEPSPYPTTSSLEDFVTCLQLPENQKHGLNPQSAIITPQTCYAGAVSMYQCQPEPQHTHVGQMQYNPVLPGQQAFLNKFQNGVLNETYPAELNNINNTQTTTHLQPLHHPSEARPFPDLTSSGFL
# * hit, by the source's call; . = not tested or not shown.
SMILES,MC4R ag barr,HTR2A ag,GAA850 FXN act,MC4R antagonist,AHR activator
CCNc1nc(-c2sc(NC(=O)C(C)(C)C)nc2C)c(-n2cc(-c3ccccc3)nn2)s1,.,9,.,.,.
Cc1cccc(CN2CCN(C(=O)CN(C)C(C)C(=O)Nc3ccc(C(N)=O)cc3)CC2)c1 (centres undefined),-4,-9,1,9,1
Nc1ccc(-c2nc3ccc(N)cc3[nH]2)cc1,-4,5,-2,-6,8
O=[N+]([O-])c1cccc(-c2nc(NCc3ccccc3)c3ccccc3n2)c1,-1,0,-1,5,88*
COc1cc(CNCCc2ccccc2)cc(Br)c1OCC(=O)Nc1ccccc1C,8.6*,-2,-7,-3,1
COC(=O)c1cc(CNC(=O)c2ccc(N3CCCC3)c([N+](=O)[O-])c2)ccc1OC,-2,-7,-1,5,1
Cc1ccccc1C(=O)Nc1ccc(C(=O)N/N=C/c2ccncc2)cc1,0,-3,0,-1,0
COc1ccc(CSc2nc3ccccc3c(=O)[nH]2)cc1F,-1,0,6,6,2
O=C(CCS(=O)(=O)c1ccc(F)cc1)Nc1nc(-c2ccncc2)cs1,-1,7,-2,13,4
O=C(NNc1nc2cc3c(cc2s1)OCO3)c1ccc(F)cc1,0,2,4,-2,60*
Cc1ccccc1C(=O)N1CCC(C(=O)OCc2ccccn2)CC1,-2,2,-1,3,0
Cc1cccc(N2C(=O)C(Oc3ccc(Cl)cc3Cl)C2C=O)c1C (centres undefined),-1,8,0,5,1
C=CCOc1c(Br)cc(CNn2c(C)n[nH]c2=S)cc1OC,-1,-2,2,4,48*
COC(=O)c1cc(NC(=O)c2ccc(-c3ccccc3)cc2)ccc1Cl,9.3*,2,-1,2,-1
O=C(c1[nH]c(C(F)(F)F)nc1-c1ccccc1)N1CCc2ccccc2C1,.,0,.,.,.
Cn1c2ccccc2c(=O)c2ccc(C#CC3(O)CCCCC3)cc21,3,9,-10,24,6
CC(=O)Nc1cccc(C(=O)N/N=C/c2c[nH]c3ccccc23)c1,-1,1,2,14,76*
N/C(=N\OC(=O)c1ccc(F)cc1)c1ccc(Br)cc1,-1,2,-1,-1,52*
CC1CC1C(=O)Nc1nc(-c2cccs2)c(-c2cccs2)s1 (centres undefined),-2,7,3,4,78*
CCC1COC(c2cccn2Cc2ccc(Cl)cc2)=N1 (centres undefined),2,3,2,6,0
CCc1nc(SCC(=O)NCC2CCCO2)c2c(=O)n(C)c(=O)n(C)c2n1 (centres undefined),0,7,-1,-1,-1
O=CNc1cc(-c2cccc(O)c2)cn2c(-c3ccc(F)cc3)cnc12,1,-3,0,3,.
COc1ccccc1NC(=O)c1sc(NC(=O)c2ccco2)c(C#N)c1C,-1,1,2,18,66*
CCc1ccc(OC(C)C(=O)N(Cc2ccccc2)C2CCS(=O)(=O)C2)cc1 (centres undefined),1,3,-1,9,-1
Cc1ccc(NS(=O)(=O)c2ccc(-n3cccn3)cc2)cc1C,9.4*,-1,-2,10,2
SMILES,MC4R ag barr,HTR2A ag,GAA850 FXN act,MC4R antagonist,AHR activator
O=C(COC(=O)COc1cccc(C(F)(F)F)c1)NC(=O)NC1CCCCC1,8.7*,8,2,-2,1
Cc1occc1C(=O)Nc1ccc([N+](=O)[O-])cc1Br,1,-5,2,5,4
COCCNC(=O)C1(C)CCCN(C(=O)c2ccc(C(F)(F)F)cc2)C1 (centres undefined),-1,4,0,5,.
CCSc1nc2sc3c(c2c(=O)[nH]1)CCc1ccccc1-3,4,-1,2,6,57*
CC1=NN(c2ccccc2)C(=O)C1=Cc1ccccc1,-1,7,-2,5,.
NC(=O)NC(=O)C(c1ccccc1)N1CCN(S(=O)(=O)Cc2ccccc2)CC1 (centres undefined),-1,-4,1,-2,20
CCCCN1C[C@H](C)[C@@H](CC(=O)NC)C1=O,-1,6,3,-1,.
O=C1OC(c2ccc(O)cc2)(c2ccccc2O)c2ccccc21 (centres undefined),-1,-4,1,-4,.
CN(C)c1cc(N/N=C\c2ccccc2)nc(N(C)C)n1,8.5*,-19,-1,13,54*
Cc1c(C)[n+](=O)c(-c2ccc(Br)cc2)c(C)n1[O-],0,0,-1,17,-1
Cc1ccc(NC(=O)CCn2c(=S)oc3ccccc32)cc1F,8.3*,-8,-1,4,0
Cc1nnc(NC(=O)Nc2cccc(Cl)c2)s1,0,-17,2,-4,71*
C[C@@H](C[C@@H](O)[C@H](O)C(C)(C)O)[C@@H]1CC[C@]2(C)C3=CC[C@H]4C(C)(C)C(=O)CC[C@]4(C)[C@H]3CC[C@@]12C,9.4*,3,-2,4,-2
COc1ccc(NC(=O)N2CCC(c3nc(-c4cccs4)no3)CC2)cc1,1,-4,-1,2,60*
O=C(Nc1cccc(Cl)c1)c1csc(-c2ccccc2)n1,2,-5,3,1,93*
NC(=O)c1c(/N=C/c2cccs2)sc2c1CCCC2,0,-4,4,-1,70*
COc1ccc(OC)c(NC(=O)c2ccc(-c3cccs3)cc2)c1,-1,2,2,17,76*
CCc1nn(CC(=O)NCCCN2CCOCC2)c(=O)c2cc3c(OC)cccc3n12,-3,0,0,-5,.
O=[N+]([O-])c1ccc(C2Oc3ccccc3C3CC(c4ccccc4)=NN32)s1 (centres undefined),.,.,.,.,59*
CCN(CC)S(=O)(=O)c1ccc(N2CCOCC2)c(NS(=O)(=O)c2ccc(C)c(C)c2)c1,-2,-1,2,11,0
O=C(COC(=O)Cc1ccc(Br)cc1)Nc1ccc(Cl)cn1,4,-1,0,0,1
Cc1cc(C)c2cc(C(=O)Nc3ccccc3)[nH]c2c1,2,-7,0,-3,47*
Nc1ccccc1SC(CC(=O)c1ccccc1)c1ccc([N+](=O)[O-])cc1 (centres undefined),1,3,8.0*,7,.
CCCCc1cc(=O)oc2cc(C)cc(OCC(=O)NCc3ccncc3)c12,0,8,-1,-12,56*
CCc1cccc(NS(=O)(=O)c2ccc(-n3cccn3)cc2)c1,8.3*,4,-1,11,2
O=S(=O)(/C=C/c1ccccc1)NCc1ccccc1Cl,0,-2,1,0,2
Oc1ccc(/C=N/NC(=S)Nc2cccnc2)cc1O,-1,-1,2,-12,79*
